Most compounds without a hit are left out; they make up all but 4.1% or so of the library.
Mdm2 MdmX PPI: disrupts the human Mdm2-MdmX interaction; SaOS-2 split-luciferase Mdm2/MdmX complementation, luminescence; actives 3% (n = 330,000); inhibition, % at 8 µM; O15151+Q00987;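 active means inhibition of at least 50% at 8 µM in the primary screen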
UBC13 polyUb: inhibitors of human UBC13 polyubiquitin chain formation; TR-FRET; AID 485273; P61088; actives 0.47% (n = 330,000); inhibition, % at 20 µM; in the data active means inhibition above about 45%, passing the limit was not always enough
Target sequence (P61088 whole entry, looked up): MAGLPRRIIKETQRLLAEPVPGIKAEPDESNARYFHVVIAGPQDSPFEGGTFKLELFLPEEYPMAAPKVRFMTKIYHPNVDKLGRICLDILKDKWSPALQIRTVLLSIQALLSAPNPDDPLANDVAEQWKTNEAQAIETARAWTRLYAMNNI
UPR XBP1 act: activators of adaptive arm of unfolded protein response (XBP1) | CHO-XBP1 luciferase reporter, IRE1-XBP1 UPR activation, luminescence; percent of tunicamycin response, DMSO as zero | activation, % at 20 µM | actives 0.33% (n = 330,000);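 active means versus positive control, 20 µM dose yields 30% or more activation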
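Assay system: IRE1-XBP1 luciferase reporter CHO line. Input: 1000 cells/well. Buffer or medium: F12 with 10% serum. Doses: 20 µM, 1% DMSO. Times: overnight seeding at 37 °C, 6 h compound treatment at 37 °C. Technique: Steady-Glo luciferase glow luminescence, 10 min after reagent addition.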
UPR CHOP act: activators of apoptotic arm of unfolded protein response (CHOP) | CHO-CHOP luciferase reporter, UPR activation, luminescence; percent of tunicamycin response over DMSO baseline | activation, % at 10 µM | actives 0.34% (n = 330,000);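 active means at 10 µM dose, activation of 40% or more, normalized to positive control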
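Material: CHO-CHOP cells, stable luciferase reporter of PERK-eIF2a-CHOP signalling; quantity: 500 reporter cells seeded per well; buffer or medium: F12 medium containing 10% fetal bovine serum; compound: one dose, 10 µM in 0.5% DMSO; incubation: 6 h compound treatment, 37 °C; measured by: Steady-Glo luciferase luminescence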
Apaf1 inhib: human Apaf-1 inhibition | O14727 | reconstituted apoptosome caspase-3 activity, DEVD-Rh110 fluorescence | inhibition, % at 20 µM | actives 0.71% (n = 330,000) | AID 489030; active means inhibition of at least 40% at 20 µM
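detection = Rh110 fluorescence intensity | test system = biochemical Apaf-1 apoptosome reconstitution | also added = cytochrome c and DEVD-Rh110 substrate | schedule = 30 min plus 50 min, RT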
Mdm2 MdmX conf: human Mdm2/MdmX binding inhibition, confirmed; inhibition, % at 8 µM; AID 489028; actives 55% (n = 10,000); shares compounds with Mdm2 MdmX PPI; luminescent assay; in the data active means inhibition above about 40%
Full FLuc ctr: inhibits full-length luciferase, flagging false Mdm2/MdmX hits | shares compounds with Mdm2 MdmX PPI | actives 77% (n = 6,200) | inhibition, % at 8 µM | SaOS-2 full-length luciferase counterscreen, luminescence;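 active means mean inhibition at 8 µM reaching about 37%, which flags the compound as non-specific, limit read from the data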;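 further: p53-null SaOS-2 cells with luciferase driven by a doxycycline-inducible promoter; compound on cells about two nights before reading with doxycycline added after day one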
Of the large screens only hits and unclear results are named; the others gave an inactive call (follow-up assays come after a bar, where shown).

COc1ccc(NC2=C(C)C(=O)CC2)cc1	Mdm2 MdmX PPI 59 | Mdm2 MdmX conf inactive | Full FLuc ctr 90
CCCNC(=O)OC[C@H]1O[C@H](CCO/N=C/C[C@@H]2C=C[C@H](OC(C)=O)[C@@H](COC(C)=O)O2)C=C[C@@H]1Oc1ccc(OC)cc1	none
Cc1cccc(NC(=O)c2nc[nH]c2C(=O)N[C@@H](CC(C)C)C(=O)OC(C)(C)C)c1	none
COc1ccccc1CCc1nnc(CCC(=O)NC(C)Cn2nc(C)cc2C)o1 (stereo unspecified)	none
COc1ccc(/C=C/C(=O)NC(=S)Nc2cc3oc4ccccc4c3cc2OC)cc1	Mdm2 MdmX PPI 90.0 | Mdm2 MdmX conf inactive
Cc1ccc(C(=O)Nc2ccc(S(=O)(=O)NC3=NCCCCC3)cc2)cc1S(=O)(=O)N1CCOCC1	none
O=C(Nc1ccc([N+](=O)[O-])cc1)C(=O)Nc1cccc(C(=O)O)c1	Mdm2 MdmX PPI 64 | Mdm2 MdmX conf 67 | Full FLuc ctr inactive
Cc1cc(C)c(O)c(-c2cc(C(=O)Nc3ccc(S(=O)(=O)N4CCOCC4)cc3)[nH]n2)c1	Mdm2 MdmX PPI 69.4 | Mdm2 MdmX conf 43.0 | Full FLuc ctr 39.9
COc1ccc(CNC(=O)C(c2ccco2)N(C(=O)c2ccccn2)c2ccccc2)cc1 (stereo unspecified)	none
NC(N)=N/N=C/c1ccc(OS(=O)(=O)c2ccccc2)cc1	Mdm2 MdmX PPI 57 | Mdm2 MdmX conf inactive | Full FLuc ctr 82
CCc1nn(CC(=O)NCCCc2ccccc2)c(=O)c2cc3cc(F)ccc3n12	Mdm2 MdmX PPI 55.5 | Mdm2 MdmX conf inactive
CC(=O)N(C(C)=O)n1c(C)nc2sc3c(c2c1=O)CCCC3	Mdm2 MdmX PPI 73 | Mdm2 MdmX conf 80 | Full FLuc ctr 45
CC1(C)Cc2c(sc(NC(=O)c3ccc(C(=O)c4ccccc4)cc3)c2C#N)C(C)(C)N1	Mdm2 MdmX PPI 51.6 | Mdm2 MdmX conf inactive | Full FLuc ctr 95.2
COc1ccc(OC)c(S(=O)(=O)N2c3cc(F)ccc3CCC2C)c1 (stereo unspecified)	none
COc1ccc(C(=O)/C=C/c2ccccc2)c(OC)c1	none
CCc1ccc2[nH]c(=O)c(CN(CCCN3CCOCC3)C(=O)Nc3ccc(Cl)cc3)cc2c1	none
Cc1cc(OCC(=O)OCC(=O)Nc2cc(C(F)(F)F)ccc2N2CCOCC2)ccc1Cl	none
COc1ccc(CCn2c(=N)c(C(=O)NC3CCCCC3)cc3c(=O)n4ccccc4nc32)cc1	Mdm2 MdmX PPI 93 | Mdm2 MdmX conf inactive | Full FLuc ctr 82
COc1cc(OC)c2c(-c3cccc(-c4ccc(C(C)=O)cc4)c3)cc(=O)oc2c1	Mdm2 MdmX PPI 69.2 (no result: UBC13 polyUb) | Mdm2 MdmX conf 68.5 | Full FLuc ctr 70.7
CC(=O)c1c(C)n(CCc2ccc(Cl)cc2)c2ccc(O)cc12	none
Cc1cc(NC(=O)C(C)SCC(=O)N(Cc2ccccc2)c2ccccc2)no1 (stereo unspecified)	Mdm2 MdmX PPI 66.9 | Mdm2 MdmX conf 45.2 | Full FLuc ctr 109.7
O=C(c1cccc(Cl)c1)N1CCC(N2CCC(C(=O)N3CCCC3)CC2)CC1	none
Cc1c(Br)c([N+](=O)[O-])nn1CC(=O)N1CCN(C23CC4CC(CC(C4)C2)C3)CC1	none
O=C(CCNC(=O)c1ccc(Cl)cc1)NCC(c1ccco1)N1CCCC1 (stereo unspecified)	none
O=C(Sc1nnc(-c2ccccc2)o1)N1c2ccccc2Sc2ccccc21	Mdm2 MdmX PPI 60 | Mdm2 MdmX conf inactive
Cc1ccc(-n2nc(C)c3c(C)c(CCC(=O)Nc4ccc(CN5CCCC5)cc4)c(C)nc32)cc1	Mdm2 MdmX PPI 89 | Mdm2 MdmX conf 50 | Full FLuc ctr inactive
Cc1cccc(-n2cnc3c(c2=O)c2nc4ccccc4nc2n3Cc2ccco2)c1	Mdm2 MdmX PPI 54.3 | Mdm2 MdmX conf inactive
Cc1ccc(C(=O)OCc2nnc(-c3ccccc3)o2)s1	none
Cc1nc2ccc3nc(NC(=O)c4ccc5c(c4)OCCO5)sc3c2s1	none
CC(=O)N1CCn2c3c(c4cc(C)ccc42)CCCC31 (stereo unspecified)	none
CCC(=O)N/N=C/c1ccc(OS(=O)(=O)c2ccccc2)cc1	none
COc1ccc(C)cc1NS(=O)(=O)c1ccc(-c2cnc(C3CC3)o2)cc1	Mdm2 MdmX PPI 83 | Mdm2 MdmX conf 52 | Full FLuc ctr 111
COc1cccc(N/C(N)=N/c2nc(CSc3ccccn3)cc(=O)[nH]2)c1	Mdm2 MdmX PPI 52 | Mdm2 MdmX conf 49 | Full FLuc ctr 79

Source: PubChem (Sanford-Burnham Center for Chemical Genomics)
